Bioassay records deposited in PubChem BioAssay by several laboratories.
CHOP inhibitor: inhibitors of CHOP promoter induction, primary screen, cell-based, unfolded protein response, luciferase reporter | CHO-K1 CHOP-promoter luciferase, tunicamycin-induced, 15-18 h | inhibition, % at 10 µM | 3.8% of 220,000 active | AID 2732, 2010;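 active = compounds that reduced the stress-induced luciferase reporter signal by more than about 70% of percent inhibition, limit read from the data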
Bfl-1 A1 inh: caspase 3/7 activation in MEF A1-2A-BIM cells, primary screen, A1 inhibitor project, cell-based, luminescence, HTS. caspase activation, % (concentration not given with the values). 0.066% of 330,000 active. Caspase-Glo 3/7 luminescence, 3 h; percent of clofoctol response, vehicle zero;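 active = over half of replicate activation scores above 10%, or exactly half above 10 with the replicate mean above 10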
UPR XBP1 act: activators of adaptive XBP1 UPR arm, primary screen, cell-based, CHO-XBP1 luciferase reporter, luminescence, uHTS; IRE1-XBP1 UPR activation; percent of tunicamycin response, DMSO as zero; activation, % at 20 µM; 0.33% of 330,000 active; AID 463104, 2010;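 active = versus positive control, 20 µM dose yields 30% or more activation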
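Signal: luciferase luminescence; Assay system: CHO-XBP1 luciferase reporter cells; Amount: one thousand reporter cells per well; Dosing: 20 µM single concentration, DMSO 1%; Benchmarks: high control tunicamycin 10 µg/mL final, low control DMSO vehicle only; Schedule: 6 h compound exposure at 37 °C, 5% CO2; Evaluation: percent activation relative to tunicamycin reference.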
UPR CHOP act: activators of apoptotic CHOP UPR arm, primary screen, cell-based, CHO-CHOP luciferase reporter, luminescence, uHTS; AID 449763, 2010; 0.34% of 330,000 active; activation, % at 10 µM; UPR activation; percent of tunicamycin response over DMSO baseline;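 active = at 10 µM dose, activation of 40% or more, normalized to positive control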
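System: CHO-CHOP luciferase reporter cell line | Buffer or medium: F12 medium containing 10% fetal bovine serum | Doses: One dose, 10 µM in 0.5% DMSO | Times: 6 h compound exposure at 37 °C after overnight seeding | Signal: Luciferase luminescence | Read-out: % activation vs tunicamycin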
Large screens that a line does not name were inactive. Shown is part of a subset that was picked to be rich in hits.

COc1ccc(C2CC(=O)Oc3cc(OC)c(OC)c(OC)c32)cc1 (configuration not stated)	none (no result: CHOP inhibitor, Bfl-1 A1 inh)
Cc1cc(=O)oc(C)c1C(=O)OCC(=O)c1ccc2ccccc2c1	CHOP inhibitor 71
CCc1c(C)sc(NC(=O)c2noc(C)c2[N+](=O)[O-])c1C#N	none
Cc1cc(N2C3CCC2CC(O)(c2ccc(F)cc2)C3)nc(-c2ccccc2)n1 (configuration not stated)	CHOP inhibitor 72
Cc1nn(Cc2c(F)c(F)c(F)c(F)c2F)c(C)c1NC(=O)c1ccnn1C	none (no result: CHOP inhibitor)
COc1ccccc1NS(=O)(=O)c1ccc(C)c(C(=O)N2CCCC2)c1	none (no result: CHOP inhibitor)
COc1ccc(C(=O)/C=C/C(=O)N(CC(=O)NC2CCCCC2)Cc2ccccc2OC)c(O)c1	CHOP inhibitor 107 (no result: Bfl-1 A1 inh, UPR XBP1 act, UPR CHOP act)
Cc1ccccc1OCC(O)Cn1c2ccccc2c2ccccc21 (configuration not stated)	CHOP inhibitor 90
COCCNC(=O)C(c1ccc(C)cc1)N(CCOC)C(=O)CCC(=O)Nc1nccs1 (configuration not stated)	none (no result: CHOP inhibitor)
C=CCn1c(-c2csc(-c3ccccc3)n2)n[nH]c1=S	none
O=Cc1cn(-c2ccccc2)nc1-c1cc2ccccc2oc1=O	CHOP inhibitor 88
CCOC(=O)Cc1csc(N/N=C\c2cccc(Br)c2)n1	none
C=CCn1c(=NC(=O)c2ccco2)sc2cc(C(=O)OCC)ccc21	CHOP inhibitor 84
CCOC(=O)C1CCCN(Cc2c(Cl)cccc2Cl)C1 (configuration not stated)	CHOP inhibitor 70.6
O=C(CSc1nnnn1C1CCCCC1)Nc1ccccc1N1CCOCC1	none
CCOc1ccc(NC(=O)CSC2=NN3CCCC(=O)N=C3S2)cc1	none (no result: CHOP inhibitor)
c1ccc2c3c([nH]c2c1)-c1[nH]ncc1CC3	CHOP inhibitor 71
C[C@H](CO)N1C[C@H](C)[C@@H](CN(C)C)Oc2c(NC(=O)Cc3ccccc3)cccc2C1=O	none (no result: CHOP inhibitor, Bfl-1 A1 inh)
CCOC(=O)c1c(-c2ccccc2)csc1NC(=O)C1CCCO1 (configuration not stated)	CHOP inhibitor 83
CCOC(=O)c1cc(OC(=O)c2ccccc2OC)n(-c2ccccc2)n1	CHOP inhibitor 80
CC(C)(C)c1ccc(S(=O)(=O)NCC(=O)Nc2ccc(-c3nc4ccccc4s3)cc2)cc1	CHOP inhibitor 96
CC(=O)c1c(C)[nH]c(C(=O)OCC(=O)Nc2cc(Cl)ccc2[N+](=O)[O-])c1C	none
COc1ccc(NC(=O)C2CCCNC2)cc1OCC(C)C (configuration not stated)	CHOP inhibitor 77
CCCCN(C(=O)NC(=O)Nc1cccc(C)c1C)S(C)(=O)=O	CHOP inhibitor 81
CC(=O)N1c2ccccc2C2(O)N=C(C)SC12 (configuration not stated)	CHOP inhibitor 105
CCCCN1C(=O)/C(=c2\sc3nc(=O)c(-c4ccccc4)nn3c2=O)c2ccccc21	none
COc1ccccc1Nc1nc(NCCO)c2ccccc2n1	none (no result: Bfl-1 A1 inh)
COc1ccc(-c2cn3cc(Cl)ccc3n2)cc1OC	none (no result: CHOP inhibitor)
Cc1cc(O)c(C(C)C)cc1C1(c2cc(C(C)C)c(O)cc2C)OC(=O)c2ccccc21	CHOP inhibitor 106
Nc1cc(-c2ccc(Br)cc2)nc2cc(-c3ccccc3)nn12	CHOP inhibitor 82
Cc1ccc(CNC(=O)CCc2c(C)nc3c(c(C)nn3-c3ccc(C)cc3)c2C)cc1	none
CC(NS(=O)(=O)c1ccccc1)C(c1cccs1)N1CCN(c2ccccc2)CC1 (configuration not stated)	none
Cc1cc(C(=O)CSc2nnc(-c3ccccc3)n2Cc2ccc3c(c2)OCO3)c(C)n1C	none
CCCC(=O)Nc1ccc(-c2nc3cc(C)c(C)cc3o2)cc1	CHOP inhibitor 95
COc1ccccc1Nc1nnc(SCC(=O)Nc2cc(C)on2)s1	CHOP inhibitor 95
COc1ccc(C(=O)/C=C/C(=O)N(CC(=O)NC2CCCCC2)CC2CCCO2)c(O)c1 (configuration not stated)	CHOP inhibitor 108
O=C(CC1NC(=O)NC1=O)Nc1ccc(Cl)cc1 (configuration not stated)	CHOP inhibitor 75
COC(=O)c1cc(NC(=O)Nc2cc(OC)ccc2OC)cc(C(=O)OC)c1	CHOP inhibitor 78
CCOC(=O)C1CCN(C(=O)Cc2ccccc2OC)CC1	none
O=C1c2ccccc2C(=Nc2ccccc2)C1c1cccc(Br)c1 (configuration not stated)	CHOP inhibitor 72
Cn1nccc1NC(=O)Nc1cccc(Br)c1	none (no result: CHOP inhibitor)
Cc1cccc2sc(N(CCN(C)C)C(=O)c3cc(Cl)sc3Cl)nc12	CHOP inhibitor 72.0
CS(=O)(=O)Nc1ccc(C2=NN(C(=O)c3ccccc3)C(c3cccs3)C2)cc1 (configuration not stated)	none (no result: CHOP inhibitor)
CC1(C)c2cc(O)ccc2OC1N1CCOCC1 (configuration not stated)	Bfl-1 A1 inh 9.5 (no result: CHOP inhibitor)
O=C(Nc1ccc(Cl)cc1)Nc1ccc(N2CCC(C(F)(F)F)CC2)nc1	none
Cc1ccc2oc(=O)n(Cc3ccccc3OC(C)C)c2c1	CHOP inhibitor 84
O=C(O)c1ccc(/C=C/c2nc3ccccc3c(=O)[nH]2)cc1	none (no result: CHOP inhibitor)
CC1CCCCN1S(=O)(=O)c1ccc(C(=O)Nc2nnc(-c3ccccc3Cl)o2)cc1 (configuration not stated)	CHOP inhibitor 77
C=CCn1c(=NC(=O)c2ccco2)sc2cc(C(=O)OC)ccc21	CHOP inhibitor 80
Cc1nn(C)cc1C(=O)Nc1cc(Oc2ccc(Cl)cc2)cc([N+](=O)[O-])c1	CHOP inhibitor 82
C=CC(C)Sc1nc2c(c(=O)n(C)c(=O)n2C)n1Cc1ccccc1Cl (configuration not stated)	CHOP inhibitor 83
CCOC(=O)c1c(-c2cccs2)csc1NC(=O)CN1CCOCC1	CHOP inhibitor 72
Cc1cc(C)c2c(CC(=O)NC(C)C)coc2c1	none
Cc1ccccc1-n1c(=O)c2ccccc2n2cnnc12	none
Cc1ccc(N/C(=N/S(=O)(=O)c2cccs2)c2ccccc2)c(C)c1	none
Nc1[nH]n2c(=O)c3c(nc2c1N=Nc1ccccc1)CCCC3	none
CC(C)COc1ccc(/C(O)=C2/C(=O)C(=O)N(CCN(C)C)C2c2ccncc2)cc1 (configuration not stated)	none
Oc1c(Cl)cc(Cl)cc1C=Nc1ccc2c(c1)OCCO2	CHOP inhibitor 87
O=C(Cc1nc(-c2ccc(Br)s2)cs1)NCCN1CCOCC1	none
Cc1ccccc1/C=N/Nc1nc2ccccc2[nH]1	none
CCOC(=O)c1c(C)[nH]c(C(=O)CSc2nnc(-c3ccncc3)n2CC)c1C	none
Cc1[nH]c2ccccc2c1/C=C/c1nc2ccccc2c(=O)[nH]1	CHOP inhibitor 75.5
CC(C)(C)C(=O)N(Cc1ccc(Cl)cc1)Cc1cccnc1	none
